Measured values as given in ChEMBL document CHEMBL1145399, “Design, synthesis, and pharmacology of novel 7-substituted 3,4-dihydro-2H-1,2,4-benzothiadiazine 1,1-dioxides as positive allosteric modulators of AMPA receptors” (J Med Chem, 2007).

Tests used:
Oocyte [1] = assay: Activity at Wistar rat cortex AMPA receptor expressed in Xenopus laevis oocytes assessed as 2-fold increase of (S)-AMPA-induced current; format: cell-based
Procedure, shortened: (§1)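 Two-electrode voltage clamp on Xenopus oocytes injected with rat cortex poly(A+) mRNA. Current is evoked by (S)-AMPA at 10 µM with drug co-applied. Compounds alone were checked on the holding current. Mean ± SEM, n ≥ 2–3.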

Oocyte [2] = assay: Activity at Wistar rat cortex AMPA receptor expressed in Xenopus laevis oocytes assessed as 5-fold increase of (S)-AMPA-induced current; format: cell-based; procedure, shortened: as §1
Oocyte [3] = assay: Activity at Wistar rat cortex AMPA receptor expressed in Xenopus laevis oocytes assessed as maximum increase of (S)-AMPA-induced current; format: cell-based; procedure, shortened: as §1
[4] = Activity at Wistar rat cortex AMPA receptor expressed in Xenopus laevis oocytes assessed as effect on (S)-AMPA-induced current; format: cell-based; conditions: Oocyte; procedure, shortened: as §1
Hippocampus = assay: Increase in (S)-AMPA-stimulated [3H]noradrenaline release in Wistar rat hippocampus at 30 uM relative to control; format: functional
Procedure, shortened: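 Rat hippocampal slices preloaded with [³H]-noradrenaline. Release is stimulated by (S)-AMPA, with drug at 30 µM. Drug alone was compared with basal DMSO control release. Result is the % increase in AMPA-evoked release.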

Activity (Oocyte [1]) [µM] | Activity (Oocyte [2]) [µM] | Activity (Oocyte [3]) [%] | EC50 [4] [µM] | SMILES | Activity (Hippocampus) [%]
6 | 18 | 1740 |  | CN1CNS(=O)(=O)c2cc(Cl)ccc21 | 
300 | > 1000 | > 300 |  | CCN1C=NS(=O)(=O)c2cc(C)ccc21 | 
> 1000 | > 1000 |  |  | CN1C=NS(=O)(=O)c2cc(Cl)ccc21 | 
> 300 | > 300 |  |  | CCN1CNS(=O)(=O)c2cc(N)ccc21 | 
320 | 650 | > 600 |  | Cc1ccc2c(c1)S(=O)(=O)N=CN2C | 
22 | 46 | > 1900 |  | CN1CNS(=O)(=O)c2ccccc21 | 
> 100 | > 100 |  |  | CCN1CNS(=O)(=O)c2cc(C(=O)O)ccc21 | 
25 | 95 | > 1300 |  | CCN1CNS(=O)(=O)c2cc(C)ccc21 | 
37 | 127 | > 1700 |  | CN1CN(C)S(=O)(=O)c2ccccc21 | 
95 |  | > 400 |  | CCN1CNS(=O)(=O)c2cc(I)ccc21 | 
> 100 | > 100 |  |  | CCN1CNS(=O)(=O)c2cc(C(=O)OC)ccc21 | 
68 | 190 | > 600 |  | CCN1CNS(=O)(=O)c2cc(OC)ccc21 | 
7 | 17 | > 1900 |  | CN1CN(C)S(=O)(=O)c2cc(Cl)ccc21 | 
1.6 | 9.8 | 844 | 7.1 | NS(=O)(=O)c1cc2c(cc1Cl)NC(C1CC3C=CC1C3)NS2(=O)=O (centres undefined) [CYCLOTHIAZIDE] | 73
32 | 180 | > 600 |  | CCN1CNS(=O)(=O)c2cc(C(=O)Oc3ccccc3)ccc21 | 
21 | 64 | > 1100 |  | CCN1CN(C)S(=O)(=O)c2cc(Cl)ccc21 | 
450 | > 1000 |  |  | CN1C=NS(=O)(=O)c2ccccc21 | 
21 | 47 | > 3000 |  | Cc1ccc2c(c1)S(=O)(=O)NCN2C | 
400 | > 1000 | > 400 |  | CCN1C=NS(=O)(=O)c2cc(Cl)ccc21 | 
29 | 78 | > 1100 |  | CCN1CNS(=O)(=O)c2cc(Br)ccc21 | 
134 | 509 | > 700 |  | CC1Nc2ccc(Cl)cc2S(=O)(=O)N1 (centres undefined) | 
14 | 38 | > 1800 |  | CCN1CNS(=O)(=O)c2ccccc21 | 
> 300 | > 300 |  |  | CN1CNS(=O)(=O)c2cc(N)ccc21 | 
> 300 | > 300 |  |  | CCN1CNS(=O)(=O)c2cc(C(F)(F)F)ccc21 | 
16 | 45 | > 1000 |  | CCN1CNS(=O)(=O)c2cc([N+](=O)[O-])ccc21 | 
11 | 26 | > 1400 |  | CN1CNS(=O)(=O)c2cc([N+](=O)[O-])ccc21 | 
> 300 | > 300 |  |  | CCN1CNS(=O)(=O)c2cc(NC(C)=O)ccc21 | 
24.6 | 78.2 | 1260 | 130 | O=S1(=O)N[C@H]2CCCN2c2ccccc21 | 0
